# Data taken from ChEMBL document CHEMBL3992510, “Urea Derivatives of 2-Aryl-benzothiazol-5-amines: A New Class of Potential Drugs for Human African Trypanosomiasis” (J Med Chem, 2017).
# Tests used:
# [1] = system: Trypanosoma brucei brucei; experiment: Antitrypanosomal activity against Trypanosoma brucei brucei BF427 assessed as growth inhibition measured after 48 hrs by Alamar blue assay; assay type: functional; conditions: BF427, 48 h
# In short: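 Bloodstream-form parasites in HMI-9 medium are exposed to serial compound dilutions in triplicate. Viability is read with Alamar Blue at 48 h. EC50 and EC90 come from nonlinear regression. Pentamidine isethionate is the control.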
# [2] = system: HepG2; experiment: Cytotoxicity against human HepG2 cells assessed as growth inhibition after 48 hrs by Alamar blue assay; assay type: cell-based; conditions: for EC50: Homo sapiens, HepG2, 48 h; for EC90: human, hepg2, 48 h
# In short: (§1)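 CRL-8155 lymphoblasts or HepG2 hepatocellular carcinoma cells are exposed 48 h to serial compound dilutions in quadruplicate. Growth is read with Alamar Blue, and 50% and 90% inhibitory concentrations come from nonlinear regression. Quinacrine is the control.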
# [3] = Selectivity index, ratio of EC50 for human HepG2 cells to EC50 for Trypanosoma brucei brucei BF427; assay type: toxicity; conditions: read-out: Ratio EC50
# [4] = Selectivity index, ratio of EC50 for human CRL8155 cells to EC50 for Trypanosoma brucei brucei BF427; assay type: toxicity; conditions: read-out: Ratio EC50
# [5] = Cytotoxicity against human CRL8155 cells assessed as growth inhibition after 48 hrs by Alamar blue assay; assay type: cell-based; conditions: for EC50: Homo sapiens, CRL8155, 48 h; for EC90: human, crl8155, 48 h; in short: as §1
# [6] = Drug level in mouse plasma at 5 mg/kg, ip administered as single dose measured at 1 hr post dose by liquid chromatography/tandem mass spectrometric analysis; assay type: ADME, organism-based
# In short: (§2)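 Single ip dose of 5 mg/kg in 5% DMSO/7% Tween 80/3% EtOH in 0.9% saline, three mice per compound (six for one compound). At 1 h, plasma is separated by centrifugation and brain homogenized in acetonitrile. Both are quantified by LC-MS/MS, with brain corrected for 3% v/w blood. Brain/plasma ratio is reported as mean ± SEM.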
# [7] = Drug level in mouse brain at 5 mg/kg, ip administered as single dose measured at 1 hr post dose by liquid chromatography/tandem mass spectrometric analysis; assay type: ADME, organism-based; conditions: read-out: Drug uptake; in short: as §2
# [8] = system: Liver; experiment: Half life in mouse liver microsomes at 1.5 uM in presence of NADPH by liquid chromatography/tandem mass spectrometric analysis; assay type: ADME, microsome
# [9] = system: Liver; experiment: Half life in human liver microsomes at 1.5 uM in presence of NADPH by liquid chromatography/tandem mass spectrometric analysis; assay type: ADME, microsome
structure (smiles),measurement,setting,value
O=C(Nc1ccc2sc(-c3ccc(F)c(F)c3)nc2c1)N1CCC(O)C1 (centres undefined),EC50,[1],7.68 µM
same,EC90,[1],13.6 µM
O=C(Nc1ccc2sc(-c3cccc(F)c3F)nc2c1)N1CCCC1,EC50,[1],0.183 µM
same,EC90,[1],0.394 µM
same,EC50,[2],> 50 µM
same,EC90,[2],> 50 µM
same,selectivity ratio,[3],> 273
same,selectivity ratio,[4],> 273
same,EC50,[5],> 50 µM
same,EC90,[5],> 50 µM
same,concentration at 1 h,[6],1300 nM
same,concentration at 1 h,[7],2310 nM
CC(C)(Cc1nc(-c2ccccc2)cs1)NC(=O)c1ccccc1,EC50,[1],> 10 µM
same,EC90,[1],> 10 µM
COc1ccc2c(c1)[C@]13CCCC[C@@H]1[C@H](C2)N(C)CC3 [DEXTROMETHORPHAN],t1/2,[8],7.79 min
same,t1/2,[9],39.15 min
O=C(Nc1ccc2oc(-c3ccccc3)nc2c1)N1CCCC1,EC50,[1],5.25 µM
same,EC90,[1],> 10 µM
same,concentration at 1 h,[6],270 nM
same,concentration at 1 h,[7],397 nM
O=C(Nc1nc2ccc(-c3ccc(F)c(F)c3)cc2s1)N1CCC(F)C1 (centres undefined),EC50,[1],2.23 µM
same,EC90,[1],> 20 µM
O=C(Nc1ccc2sc(-c3ccc(F)cc3)nc2c1)N1CCCCC1,EC50,[1],0.427 µM
same,EC90,[1],0.737 µM
same,EC50,[2],> 50 µM
same,EC90,[2],> 50 µM
same,selectivity ratio,[3],> 117
same,selectivity ratio,[4],> 117
same,EC50,[5],> 50 µM
same,EC90,[5],> 50 µM
C[C@]12CC[C@H]3[C@@H](CCC4=CC(=O)CC[C@@]43C)[C@@H]1CC[C@@H]2O [TESTOSTERONE],t1/2,[8],5.26 min
same,t1/2,[9],22.7 min
CC(C)(Cc1nc(-c2cccc(F)c2)cs1)NC(=O)c1ccccc1,EC50,[1],> 10 µM
same,EC90,[1],> 10 µM
O=C(Nc1ccc2sc(-c3ccccc3)nc2c1)c1ccsc1,EC50,[1],1.57 µM
same,EC90,[1],2.49 µM
CN(C)C1CCN(C(=O)Nc2ccc3sc(-c4ccc(F)c(F)c4)nc3c2)C1 (centres undefined),EC50,[1],1.7 µM
same,EC90,[1],1.95 µM
same,concentration at 1 h,[6],780 nM
same,concentration at 1 h,[7],3000 nM
O=C(NCCc1nc(-c2cccc(F)c2)cs1)N1CCc2ccccc2C1,EC50,[1],9.76 µM
same,EC90,[1],13.8 µM
O=C(Nc1ccc2sc(-c3cccc(F)c3)nc2c1)c1ccccc1,EC50,[1],1.78 µM
same,EC90,[1],3.62 µM
O=C(Nc1ccc2sc(-c3ccc(F)cc3)nc2c1)c1ccccc1,EC50,[1],1.92 µM
same,EC90,[1],3 µM
O=C(Nc1ccc2sc(-c3ccccc3)nc2c1)N1CCSC1,EC50,[1],1.24 µM
same,EC90,[1],2.38 µM
N#CC1CCN(C(=O)Nc2ccc3sc(-c4ccc(F)c(F)c4)nc3c2)C1 (centres undefined),EC50,[1],2.85 µM
same,EC90,[1],4.67 µM
NC1CCN(C(=O)Nc2ccc3sc(-c4ccc(F)c(F)c4)nc3c2)C1 (centres undefined),EC50,[1],2.32 µM
same,EC90,[1],2.72 µM
CCN(CC)CCCC(C)Nc1c2ccc(Cl)cc2nc2ccc(OC)cc12 (centres undefined) [QUINACRINE],EC50,[2],10.4 µM
same,EC90,[2],18.2 µM
same,EC50,[5],4.23 µM
same,EC90,[5],9.94 µM
O=C(Nc1ccc2[nH]c(-c3ccccc3)nc2c1)c1ccccc1,EC50,[1],> 10 µM
same,EC90,[1],> 10 µM
C[C@@H]1CCC[C@H](C)N1C(=O)NCCc1nc(-c2cccc(F)c2)cs1,EC50,[1],0.399 µM
same,EC90,[1],0.564 µM
same,EC50,[2],> 50 µM
same,EC90,[2],> 50 µM
same,selectivity ratio,[3],> 125
same,selectivity ratio,[4],> 125
same,EC50,[5],> 50 µM
same,EC90,[5],> 50 µM
O=C(NCCc1nc(-c2cccc(F)c2)cs1)N1CCCc2ccccc21,EC50,[1],5.95 µM
same,EC90,[1],14 µM
O=C(Nc1ccc2sc(-c3ccc(F)c(F)c3)nc2c1)N1CCC(C(F)(F)F)C1 (centres undefined),EC50,[1],1.69 µM
same,EC90,[1],4.88 µM
same,concentration at 1 h,[6],4150 nM
same,concentration at 1 h,[7],1970 nM
O=C(Nc1nc2cc(-c3ccc(F)c(F)c3)ccc2s1)N1CCC(F)C1 (centres undefined),EC50,[1],2.64 µM
same,EC90,[1],5.28 µM
O=C(Nc1ccc2sc(-c3ccccc3F)nc2c1)N1CCCCC1,EC50,[1],0.935 µM
same,EC90,[1],1.14 µM
same,EC50,[2],> 50 µM
same,EC90,[2],> 50 µM
same,selectivity ratio,[3],> 53
same,selectivity ratio,[4],> 53
same,EC50,[5],> 50 µM
same,EC90,[5],> 50 µM
O=C(Nc1ccc2sc(-c3ccc(F)c(F)c3)nc2c1)N1CCC(F)(F)CC1,EC50,[1],2.98 µM
same,EC90,[1],4.17 µM
O=C(Nc1ccc2sc(-c3ccc(F)c(F)c3)nc2c1)N1CCCCC1,EC50,[1],0.223 µM
same,EC90,[1],0.282 µM
same,EC50,[2],> 50 µM
same,EC90,[2],> 50 µM
same,selectivity ratio,[3],> 224
same,selectivity ratio,[4],> 224
same,EC50,[5],> 50 µM
same,EC90,[5],> 50 µM
same,concentration at 1 h,[6],2520 nM
same,concentration at 1 h,[7],1290 nM
